From PubChem
M1 PAM parental = nonselective calcium activators in parental CHO-K1 cells, primary screen, counter-screen for M1 PAM project, cell-based, Fluo-8 calcium fluorescence, full deck, 1536-well | ATP EC20; 0% at ATP EC20, 100% at ATP max | activation, % at 3 µM | hit rate 0.02% among 360,000;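 active means activation above the run cutoff, the mean activation of all test compounds plus 3 SD, cut at about 40% in these data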;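 further: peak over basal fluorescence ratio in a 140 s read after ATP addition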
CHO-K1 Ca ag = counter-screen for M1 agonists: effect in parental CHO-K1 cells; Fluo-8 calcium fluorescence; scaled to maximal ATP response, vehicle zero; AID 602248, 2012; activation, % at 3 µM; hit rate 0.48% among 360,000; in the data active means activation above about 15%;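 further: untransfected CHO-K1 host cells lacking M1 receptor as counterscreen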
OX1R antag-1 = antagonists of human orexin 1 receptor (OX1R) | inhibition, % at 6.6 µM | OX1R-expressing cells, FRET antagonist read-out | Orexin/Hypocretin receptor type 1 (Homo sapiens), O43613 | hit rate 1.8% among 330,000 | AID 485270, 2010; in the data active means inhibition mostly above about 38%, no sharp cut-off; inactive means mostly below about 40%
Target sequence (O43613 whole entry, looked up): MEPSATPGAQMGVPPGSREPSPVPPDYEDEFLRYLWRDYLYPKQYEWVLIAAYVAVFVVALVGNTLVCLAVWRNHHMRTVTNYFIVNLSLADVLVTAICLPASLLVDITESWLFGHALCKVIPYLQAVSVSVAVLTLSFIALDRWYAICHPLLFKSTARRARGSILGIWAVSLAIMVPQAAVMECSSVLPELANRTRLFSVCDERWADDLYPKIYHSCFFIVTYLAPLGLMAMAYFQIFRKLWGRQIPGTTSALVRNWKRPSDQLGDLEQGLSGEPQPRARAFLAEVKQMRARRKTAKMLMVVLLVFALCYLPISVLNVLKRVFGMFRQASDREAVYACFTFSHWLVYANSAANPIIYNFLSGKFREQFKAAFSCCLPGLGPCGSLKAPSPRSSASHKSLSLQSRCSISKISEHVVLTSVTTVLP
CHO parental Ca = ATP-evoked calcium signal inhibitors, parental CHO, primary screen, counter-screen for OX1R antagonist project, cell-based, fluorescence, Fluo-8 calcium dye. AID 463079, 2010. parental CHO-K1, ATP-induced calcium, Fluo-8 fluorescence. inhibition, % at 5.6 µM. hit rate 0.63% among 330,000;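 active means inhibition above that plate's mean sample inhibition plus 3 SD, cut at about 26% in these data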
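Assay system: parental CHO cells; Read-out basis: percent inhibition of ATP-evoked calcium rise, normalized to controls; Benchmarks: ATP and no-ATP DMSO wells; Compound dosing: single nominal dose of 5.6 µM per compound; Signal: Fluo-8 calcium dye fluorescence; Also added: ATP as calcium-mobilizing challenge; Repeats: singlicate.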
OX1R antag-2 = OX1R (HCRTR1) antagonists, primary screen, fluorescence, CHO/OX1R cells, Fluo-8 calcium, orexin A | Orexin/Hypocretin receptor type 1 (Homo sapiens), O43613 | Fluo-8 calcium fluorescence | inhibition, % at 5 µM | hit rate 0.43% among 330,000 | AID 434989, 2010;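 active means inhibition above its plate's threshold, mean inhibition of all tested compounds on the plate plus 3 SD, cut at about 37% in these data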
CHO-K1 Ca antag = nonselective inhibitor or artifact in parental CHO-K1 cells | ATP-induced calcium, Fluo-8 fluorescence | hit rate 0.6% among 360,000 | inhibition, % at 3 µM;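 active means inhibition above a per-plate cutoff, the plate's mean sample inhibition plus 3 SD, cut at about 24% in these data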
Each line names hits and unclear results; the compound was inactive in the other large screens. This is a sample that favours compounds with a hit; in the whole collection about 2.9% have one here.

CCN(CC)CCNC(=S)Nc1ccc(F)cc1	none
CC1(c2ccccc2)NC(=O)N(CC(=O)Nc2ccc([N+](=O)[O-])cc2)C1=O (centres undefined)	none
O=C(COC(=O)C1CC2C=CC1C2)Nc1cccc(S(=O)(=O)N2CCCCCC2)c1 (centres undefined)	CHO-K1 Ca ag 15.7, CHO parental Ca 33.0
COc1cc(/C=N/NC(=O)c2ccc(C)nc2)cc([N+](=O)[O-])c1O	OX1R antag-1 43
CC12CCC(C(=O)N(Cc3ccccc3)Cc3ccccc3)(OC1=O)C2(C)C (centres undefined)	CHO-K1 Ca antag 25
NC(=O)c1ccsc1NC(=O)c1ccc([N+](=O)[O-])o1	OX1R antag-1 33.7
CCOCCCn1c(=S)[nH]c2cc(C(=O)N3CCC(C(N)=O)CC3)ccc2c1=O	CHO-K1 Ca antag 25
Cc1ccc(S(=O)(=O)N2C[C@H]3C(=O)C[C@@H](c4ccc(Cl)cc4)N(S(=O)(=O)c4ccc(C)cc4)[C@H]3C[C@H]2c2cccc3ccccc23)cc1	CHO-K1 Ca antag 30 (no result: OX1R antag-1, CHO parental Ca, OX1R antag-2)
CN1C(=O)/C(=C/c2coc3ccc(O)cc3c2=O)SC1=S	none
CCOC(=O)/C(=N\Nc1ccccc1)P(=O)(c1ccccc1)c1ccccc1	none
O=C(Cc1ccc([N+](=O)[O-])cc1)N/N=C/c1ccc([N+](=O)[O-])o1	none
CC1C(=O)N(Cc2cn(Cc3ccco3)nn2)CCS(=O)(=O)N1Cc1ccc(-c2ccc(Cl)cc2)cc1 (centres undefined)	CHO-K1 Ca antag 28.2 (no result: OX1R antag-1, CHO parental Ca, OX1R antag-2)
CCCCN1C(=O)C2(NNc3ccccc3O2)c2ccccc21 (centres undefined)	OX1R antag-2 36.9
COc1ccc(CNC(=O)Nc2ccc(C)cc2)cc1	CHO parental Ca 37
O=C(N/N=C/c1ccc(OCc2ccccc2)cc1)c1cccs1	OX1R antag-1 60
O=C(NCc1ccccc1F)Nc1ccc([N+](=O)[O-])cc1	none
Cc1cc(C)n(Cc2cc(C(=O)O)c3ccccc3n2)n1	none
COc1ccc(NC(=O)CCCSc2nc(-c3ccco3)cc(C(F)(F)F)n2)cc1OC	OX1R antag-1 65.8
CCC(CC)NC(=O)Nc1ccccc1C(F)(F)F	none
COc1ccc2oc(=N)c(C(=O)Nc3ccccc3)cc2c1	OX1R antag-1 76
O=C(Cn1cnc2cc([N+](=O)[O-])ccc2c1=O)NC1CCS(=O)(=O)C1 (centres undefined)	OX1R antag-1 63
CCc1ccc(N2CC(C(=O)Nc3nc4ccc(S(C)(=O)=O)cc4s3)CC2=O)cc1 (centres undefined)	none
Cc1cc(C)cc(OCC(=O)O/N=C(\N)c2cccnc2)c1	none (no result: OX1R antag-1, CHO parental Ca, OX1R antag-2)
Cc1cc(C)c(C#N)c(SCC(=O)c2cc(C)n(CCc3ccccc3)c2C)n1	CHO parental Ca 45.9
COc1ccc(/C=N/NC(=O)CC(=O)NCc2cccnc2)cc1[N+](=O)[O-]	none
COc1ccccc1NC(=O)c1ccc([N+](=O)[O-])o1	none (no result: M1 PAM parental, CHO-K1 Ca ag, CHO-K1 Ca antag)
O=C(NC1=NCCS1)c1ccc(-c2ccc(Cl)cc2)o1	OX1R antag-1 56
CC(C)CN(C(=O)CCCOc1ccc(Cl)cc1Cl)c1c(N)n(Cc2ccccc2)c(=O)[nH]c1=O	OX1R antag-1 38.6
O=C(Cc1ccc(N2CCNC2=O)cc1)N1CCCC(Nc2cccc(F)c2)C1 (centres undefined)	none
Cc1cccc(OCCOC(=O)CN2C(=O)NC3(CCCC3)C2=O)c1	none
CC(=O)NC(c1cccc(F)c1)c1nc(-c2cc(F)cc(Cl)c2)cs1 (centres undefined)	none (no result: OX1R antag-1, CHO parental Ca, OX1R antag-2)
COc1ccc(CNC(=O)CCC(=O)n2ncc3cc(C)ccc32)cc1	CHO-K1 Ca antag 24
CC1(NC(=O)Cc2ccc(S(=O)(=O)N3CCOCC3)s2)CCS(=O)(=O)C1 (centres undefined)	none
CCN(CC)C(=O)c1cc([N+](=O)[O-])cc2c1-c1ccc([N+](=O)[O-])cc1C2=C(C#N)C#N	OX1R antag-1 71
O=C(N=Nc1c(O)[nH]c2ccccc12)c1cc(-c2cccs2)[nH]n1	OX1R antag-1 66.0
COc1ccccc1-c1nnc(Nc2nc3c(OC)cccc3s2)o1	none
O=C(CN1CCN(S(=O)(=O)c2ccc(Br)cc2)CC1)Nc1ccc(F)cc1	none
CC(=O)c1ccc(NC(=O)CSc2nc(=O)n3cccc(C)c3n2)cc1	CHO-K1 Ca antag 44
Cc1cccn2c(=O)c3cc(C(=O)NCc4ccco4)c(=N)n(CCOCCO)c3nc12	OX1R antag-1 43.8
c1cncc(-c2nc(NCC3CCCO3)c3ccccc3n2)c1 (centres undefined)	none
CC1=C/C(=C(/c2ccc(O)c(C)c2)c2ccccc2S(=O)(=O)O)C=CC1=O	none
C=CCOc1ccccc1CN(C(=O)CCl)c1ccc2c(c1)OCO2	none
N=c1oc2cc(O)ccc2cc1C(=O)Nc1ccccn1	OX1R antag-1 83.8 (no result: M1 PAM parental, CHO-K1 Ca ag, CHO-K1 Ca antag)
COC(=O)c1ccc(NC(=O)CSc2nc(=O)n3cccc(C)c3n2)cc1	none
N=c1c(C(=O)NC2CCCC2)cc2c(=O)n3ccccc3nc2n1CCCN1CCOCC1	OX1R antag-1 44.5
O=C1c2ccccc2-c2onc3ccc(NCCCn4ccnc4)c1c23	OX1R antag-1 46.4, CHO parental Ca 39.9, OX1R antag-2 57.4 (no result: M1 PAM parental, CHO-K1 Ca ag, CHO-K1 Ca antag)
O=C(C1CCCN(S(=O)(=O)c2cccnc2)C1)N1CCN(c2ccccn2)CC1 (centres undefined)	none
O=C(c1ccc([N+](=O)[O-])o1)N1CCN(Cc2ccccc2)CC1	OX1R antag-1 30
Cc1ccc(/C=C2\SC(=S)N(CCC(=O)NNC(=O)c3cccnc3)C2=O)cc1	none
CC(CNC(=O)c1ccc(NC2=NC3CS(=O)(=O)CC3S2)cc1)c1ccccc1 (centres undefined)	none
COc1cccc(CNC(=O)CCCc2nnc3n(C)c(=O)c4sccc4n23)c1	none
Cc1ccc(S(=O)(=O)N2CCCC2CNC(=O)c2ccc(F)c(F)c2)cc1 (centres undefined)	OX1R antag-1 70
Cc1c(C(=O)N/N=C/c2ccccc2)sc(=S)n1C	OX1R antag-1 92
CC(=O)Oc1ccccc1/C=C/c1ccc2ccccc2[n+]1C	OX1R antag-1 66.0
COc1ccc(CCNC(=O)c2cc3c(=O)n4ccccc4nc3n(CCN3CCOCC3)c2=N)cc1	none
COc1ccc2cc(/C=C3\SC(=S)NC3=O)c(N3CCOCC3)nc2c1	OX1R antag-1 74
CC12CC3CC(C)(C1)CC(C(=O)Nc1nncs1)(C3)C2	none
CN(C(=O)Nc1ccccc1)C1CCCc2ccccc21 (centres undefined)	CHO-K1 Ca ag 16
O=C(NNC(=O)C1CC1)c1cccc([N+](=O)[O-])c1	none (no result: OX1R antag-1, CHO parental Ca, OX1R antag-2)
COCCN(C(=O)CSc1nc2ccccc2c(=O)n1C(C)COC)c1c(N)n(Cc2ccccc2)c(=O)[nH]c1=O (centres undefined)	none
